Measured values reported in ChEMBL document CHEMBL2331334, “Hybrid furoxanyl N-acylhydrazone derivatives as hits for the development of neglected diseases drug candidates” (Eur J Med Chem, 2013).
In brackets after ≈: the same amount, converted by molar mass.

What was measured:
[1] = test system: Mycobacterium tuberculosis; test: Antimycobacterial activity against multidrug-resistant Mycobacterium tuberculosis clinical isolate assessed as growth inhibition after 5 days by MTT assay; format: functional; settings: 120 h
Method in brief: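 MTB inoculum made from 20–30-day slant growth in Tween 80/0.2% BSA, adjusted to McFarland No. 1, then diluted in 7H9GC broth (Middlebrook 7H9, glycerol, Casitone, OADC). Final inoculum about 1.2 × 10^6 CFU/mL. Compounds taken from DMSO stock to final 0.4–25 in broth, with a DMSO control. Plates run 5 days at 37 °C, then tetrazolium (MTT)–Tween 80 added for a further 24 h at 37 °C. Read-out is MIC.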

[2] = Selectivity index, ratio of IC50 for mouse J774.1 cells to MIC for multidrug-resistant Mycobacterium tuberculosis clinical isolate; format: functional
Method in brief: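 Cytotoxicity: J774.1 macrophages in DMEM with 4 mM L-glutamine and 10% heat-inactivated FCS, seeded at 5 × 10^4/well, attached 48 h at 37 °C, 5% CO2. Exposed 48 h to 12.5–400.0 µM compound or vehicle. MTT at 0.1 mg/mL final for 3 h, formazan dissolved in DMSO/glycine buffer pH 10.5, A560 read. IC50 by linear regression, divided by the MIC against the same MTB strain.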

Question: With `Cc1c(C(=O)N/N=C/c2ccc(C(=O)O)cc2)no[n+]1[O-]` as the compound, how does the MIC [1] read?
Answer: Its MIC is > 86.2 µM.

Question: For `O=C(N/N=C/c1ccc2no[n+]([O-])c2c1)c1cccnc1`, which MIC [1] is on record?
Answer: The MIC was 22.1 µM (≈ 6.26 µg/mL).

Question: What about the “Selectivity Index” value [2] of the same compound?
Answer: The value was 1.4.

Question: For `Cc1c(C(=O)N/N=C/c2ccc(C(F)(F)F)cc2)no[n+]1[O-]`, which MIC [1] is on record?
Answer: The MIC was > 79.6 µM.

Question: Which MIC [1] does the source give for `Cc1c(C(=O)N/N=C/c2ccc([N+](=O)[O-])o2)no[n+]1[O-]` here?
Answer: The MIC was 44.5 µM (≈ 12.5 µg/mL).

Question: What does the source list for `O=C(N/N=C/c1ccc2no[n+]([O-])c2c1)c1ccncc1`?
Answer: MIC [1]: 11 µM (≈ 3.12 µg/mL); Selectivity Index [2]: 12

Question: Which MIC [1] does the source give for `Cc1c(C(=O)N/N=C/c2ccccc2)no[n+]1[O-]` here?
Answer: Its MIC is > 102 µM.

Question: With `Cc1c(/C=N/NC(=O)c2ccncc2)no[n+]1[O-]` as the compound, how does the MIC [1] read?
Answer: Its MIC is > 25.4 µM.

Question: With `Cc1c(/C=N/NC(=O)c2no[n+]([O-])c2C)no[n+]1[O-]` as the compound, how does the MIC [1] read?
Answer: The MIC was > 93.6 µM.

Question: Which MIC [1] does the source give for `Cc1c(/C=N/NC(=O)c2ccc3c(c2)OCO3)no[n+]1[O-]` here?
Answer: The MIC was > 86.2 µM.

Question: Which MIC [1] does the source give for `Cc1c(C(=O)N/N=C/c2cccc(O)c2)no[n+]1[O-]` here?
Answer: Its MIC is > 95.4 µM.

Question: For `Cc1nc2ccccn2c1C(=O)N/N=C/c1no[n+]([O-])c1C`, which MIC [1] is on record?
Answer: The MIC was > 83.3 µM.

Question: For `Cc1c(C(=O)N/N=C/c2ccccn2)no[n+]1[O-]`, which MIC [1] is on record?
Answer: The MIC was > 101 µM.

Question: With `COc1ccc(/C=N/NC(=O)c2no[n+]([O-])c2C)cc1OC` as the compound, how does the MIC [1] read?
Answer: The MIC was > 81.6 µM.

Question: With `O=C(N/N=C/c1ccc2nonc2c1)c1cccnc1` as the compound, how does the MIC [1] read?
Answer: Its MIC is 46.8 µM (≈ 12.5 µg/mL).

Question: And the “Selectivity Index” value [2]?
Answer: Its value is 5.

Question: For `COc1ccc(/C=N/NC(=O)c2no[n+]([O-])c2C)cc1O`, which MIC [1] is on record?
Answer: The MIC was > 85.6 µM.

Question: Which MIC [1] does the source give for `Cc1c(C(=O)N/N=C/c2ccc(Br)cc2)no[n+]1[O-]` here?
Answer: Its MIC is > 74 µM.

Question: What does the source list for `Cc1nc2ccccn2c1C(=O)N/N=C/c1ccc2no[n+]([O-])c2c1`?
Answer: MIC [1]: 38.6 µM (≈ 13 µg/mL); Selectivity Index [2]: 3.7

Question: Which MIC [1] does the source give for `Cc1[nH]cnc1C(=O)N/N=C/c1no[n+]([O-])c1C` here?
Answer: Its MIC is > 100 µM.

Question: For `Cc1c(/C=N/NC(=O)c2cccnc2)no[n+]1[O-]`, which MIC [1] is on record?
Answer: Its MIC is > 101 µM.

Question: For `Cc1c(C(=O)N/N=C/c2c(-c3ccccc3)no[n+]2[O-])no[n+]1[O-]`, which MIC [1] is on record?
Answer: Its MIC is > 75.8 µM.

Question: With `O=C(N/N=C/c1ccc2no[n+]([O-])c2c1)c1cnn(-c2ccccc2)c1` as the compound, how does the MIC [1] read?
Answer: Its MIC is > 17.9 µM.

Question: With `Cc1c(C(=O)N/N=C/c2ccccc2O)no[n+]1[O-]` as the compound, how does the MIC [1] read?
Answer: Its MIC is > 95.4 µM.

Question: For `Cc1[nH]cnc1C(=O)N/N=C/c1ccc2no[n+]([O-])c2c1`, which MIC [1] is on record?
Answer: Its MIC is 21.9 µM (≈ 6.27 µg/mL).

Question: And the “Selectivity Index” value [2]?
Answer: Its value is 1.5.

Question: For `CC(=O)Nc1ccc(/C=N/NC(=O)c2no[n+]([O-])c2C)cc1`, which MIC [1] is on record?
Answer: The MIC was > 82.5 µM.

Question: For `Cc1c(C(=O)N/N=C/c2ccc3c(c2)OCO3)no[n+]1[O-]`, which MIC [1] is on record?
Answer: The MIC was > 86.2 µM.

Question: For `O=C(N/N=C/c1ccc2nonc2c1)c1ccncc1`, which MIC [1] is on record?
Answer: The MIC was > 93.6 µM.

Question: Which MIC [1] does the source give for `Cc1c(/C=N/NC(=O)c2cnn(-c3ccccc3)c2)no[n+]1[O-]` here?
Answer: The MIC was > 80.1 µM.

Question: With `Cc1c(C(=O)N/N=C/c2ccco2)no[n+]1[O-]` as the compound, how does the MIC [1] read?
Answer: Its MIC is > 106 µM.

Question: Which MIC [1] does the source give for `Cc1c(C(=O)N/N=C/c2ccc(N(C)C)cc2)no[n+]1[O-]` here?
Answer: The MIC was > 86.5 µM.

Question: Which MIC [1] does the source give for `Cc1c(C(=O)N/N=C/c2ccc3no[n+]([O-])c3c2)no[n+]1[O-]` here?
Answer: Its MIC is 82.2 µM (≈ 25 µg/mL).

Question: Which MIC [1] does the source give for `COc1cc(/C=N/NC(=O)c2no[n+]([O-])c2C)cc(OC)c1OC` here?
Answer: The MIC was > 74.4 µM.

Question: With `O=C(N/N=C/c1c(-c2ccccc2)no[n+]1[O-])c1cnn(-c2ccccc2)c1` as the compound, how does the MIC [1] read?
Answer: The MIC was > 66.8 µM.

Question: With `O=C(N/N=C/c1c(-c2ccccc2)no[n+]1[O-])c1ccncc1` as the compound, how does the MIC [1] read?
Answer: Its MIC is 10.1 µM (≈ 3.12 µg/mL).

Question: And the “Selectivity Index” value [2]?
Answer: The value was >40.

Question: Which MIC [1] does the source give for `Cc1nc2ccccn2c1C(=O)N/N=C/c1c(-c2ccccc2)no[n+]1[O-]` here?
Answer: Its MIC is 8.6 µM (≈ 3.12 µg/mL).

Question: What about the “Selectivity Index” value [2] of the same compound?
Answer: The value was 6.5.

Question: Which MIC [1] does the source give for `Cc1c(C(=O)N/N=C/c2ccc([N+](=O)[O-])cc2)no[n+]1[O-]` here?
Answer: Its MIC is > 85.9 µM.

Question: For `Cc1[nH]cnc1C(=O)N/N=C/c1c(-c2ccccc2)no[n+]1[O-]`, which MIC [1] is on record?
Answer: The MIC was > 80.1 µM.

Question: With `O=C(N/N=C/c1ccc2no[n+]([O-])c2c1)c1ccc2c(c1)OCO2` as the compound, how does the MIC [1] read?
Answer: The MIC was > 76.7 µM.

Question: With `O=C(N/N=C/c1c(-c2ccccc2)no[n+]1[O-])c1ccc2c(c1)OCO2` as the compound, how does the MIC [1] read?
Answer: Its MIC is > 71 µM.

Question: With `O=C(N/N=C/c1c(-c2ccccc2)no[n+]1[O-])c1cccnc1` as the compound, how does the MIC [1] read?
Answer: The MIC was 20.2 µM (≈ 6.25 µg/mL).

Question: And the “Selectivity Index” value [2]?
Answer: The value was 10.

Question: Which MIC [1] does the source give for `COc1cc(/C=N/NC(=O)c2no[n+]([O-])c2C)ccc1O` here?
Answer: Its MIC is > 85.6 µM.

Question: Which MIC [1] does the source give for `NNC(=O)c1ccncc1` [ISONIAZID] here?
Answer: Its MIC is 45.6 µM (≈ 6.25 µg/mL).

Question: What about the “Selectivity Index” value [2] of the same compound?
Answer: The value was >9.

Question: With `Cc1c(C(=O)N/N=C/c2ccc([N+](=O)[O-])s2)no[n+]1[O-]` as the compound, how does the MIC [1] read?
Answer: The MIC was 42.1 µM (≈ 12.5 µg/mL).
